Our source for the inhibition values is ChEMBL document CHEMBL4330096, “Discovery of potent and selective 5-azaindazole inhibitors of leucine-rich repeat kinase 2 (LRRK2) - Part 1” (Bioorg Med Chem Lett, 2019).

The inhibition is the percentage by which the read-out fell short of the control.

Test [1] addresses T1, Serine/threonine-protein kinase BRSK2 (Homo sapiens) (UniProt Q8IWQ3).
T1 sequence (whole entry): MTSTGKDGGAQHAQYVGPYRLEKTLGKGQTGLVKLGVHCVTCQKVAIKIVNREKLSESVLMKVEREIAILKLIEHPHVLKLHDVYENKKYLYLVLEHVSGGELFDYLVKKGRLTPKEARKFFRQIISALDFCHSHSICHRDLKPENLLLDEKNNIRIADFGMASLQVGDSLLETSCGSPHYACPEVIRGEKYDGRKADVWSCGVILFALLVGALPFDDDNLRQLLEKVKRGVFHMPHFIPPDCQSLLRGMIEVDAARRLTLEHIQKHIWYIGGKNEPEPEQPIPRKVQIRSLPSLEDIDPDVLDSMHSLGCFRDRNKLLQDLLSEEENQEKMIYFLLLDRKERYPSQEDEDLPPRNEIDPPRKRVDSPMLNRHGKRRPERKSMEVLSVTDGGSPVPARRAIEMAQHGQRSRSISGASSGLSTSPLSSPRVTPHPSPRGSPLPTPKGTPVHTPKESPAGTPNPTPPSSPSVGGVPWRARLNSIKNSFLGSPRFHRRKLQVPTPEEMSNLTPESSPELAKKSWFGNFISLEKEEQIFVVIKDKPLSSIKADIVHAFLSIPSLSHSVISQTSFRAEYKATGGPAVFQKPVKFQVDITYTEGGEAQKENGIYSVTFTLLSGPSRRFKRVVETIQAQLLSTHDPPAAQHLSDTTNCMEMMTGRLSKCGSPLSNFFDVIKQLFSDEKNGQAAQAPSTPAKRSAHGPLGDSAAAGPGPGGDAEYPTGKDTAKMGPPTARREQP
Description: Inhibition of BRSK2 (unknown origin) at 10 uM relative to control. Summed up:
(§1)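 Single-point screen of each compound against a panel of 59 protein kinases, at 1 or 10 μM. The panel data are also summarised as a rescaled geometric mean selectivity score.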

In test [2] the target is Calcium/calmodulin-dependent protein kinase type 1 (Homo sapiens) (UniProt Q14012). Description: Inhibition of CAMK1 (unknown origin) at 10 uM relative to control. Summed up: as §1
Chain of Calcium/calmodulin-dependent protein kinase type 1 (Homo sapiens) (Q14012 whole entry, looked up): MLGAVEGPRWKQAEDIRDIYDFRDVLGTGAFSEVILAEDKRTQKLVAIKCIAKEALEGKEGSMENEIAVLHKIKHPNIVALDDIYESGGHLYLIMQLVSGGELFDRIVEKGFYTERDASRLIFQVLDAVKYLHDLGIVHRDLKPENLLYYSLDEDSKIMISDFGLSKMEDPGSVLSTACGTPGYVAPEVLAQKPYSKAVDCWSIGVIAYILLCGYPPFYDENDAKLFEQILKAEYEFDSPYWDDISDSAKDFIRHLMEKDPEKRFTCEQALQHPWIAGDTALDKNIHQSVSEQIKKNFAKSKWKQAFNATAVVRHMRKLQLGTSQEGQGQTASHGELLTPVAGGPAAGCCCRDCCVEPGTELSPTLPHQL
Test [3] addresses T2, Serine/threonine-protein kinase Chk1 (Homo sapiens) (UniProt O14757).
T2 sequence (whole entry): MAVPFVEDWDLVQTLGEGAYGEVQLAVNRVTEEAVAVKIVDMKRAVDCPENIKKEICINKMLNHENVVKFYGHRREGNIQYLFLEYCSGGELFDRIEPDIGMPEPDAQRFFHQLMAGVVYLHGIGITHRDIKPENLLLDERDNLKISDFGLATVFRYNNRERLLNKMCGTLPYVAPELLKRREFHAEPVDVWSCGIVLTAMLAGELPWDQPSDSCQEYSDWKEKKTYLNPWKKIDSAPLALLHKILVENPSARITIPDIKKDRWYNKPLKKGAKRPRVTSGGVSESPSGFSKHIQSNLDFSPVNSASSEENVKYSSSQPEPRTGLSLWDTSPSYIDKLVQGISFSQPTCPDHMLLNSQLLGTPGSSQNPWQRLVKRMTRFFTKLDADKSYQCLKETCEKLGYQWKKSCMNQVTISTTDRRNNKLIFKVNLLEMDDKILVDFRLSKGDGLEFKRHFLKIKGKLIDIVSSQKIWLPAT
Description: Inhibition of CHK1 (unknown origin) at 10 uM relative to control. Summed up: as §1

In test [4] the target is Tyrosine-protein kinase CSK (Homo sapiens) (UniProt P41240). Description: Inhibition of CSK (unknown origin) at 10 uM relative to control. Summed up: as §1
Chain of Tyrosine-protein kinase CSK (Homo sapiens) (P41240 2-450 limits assumed): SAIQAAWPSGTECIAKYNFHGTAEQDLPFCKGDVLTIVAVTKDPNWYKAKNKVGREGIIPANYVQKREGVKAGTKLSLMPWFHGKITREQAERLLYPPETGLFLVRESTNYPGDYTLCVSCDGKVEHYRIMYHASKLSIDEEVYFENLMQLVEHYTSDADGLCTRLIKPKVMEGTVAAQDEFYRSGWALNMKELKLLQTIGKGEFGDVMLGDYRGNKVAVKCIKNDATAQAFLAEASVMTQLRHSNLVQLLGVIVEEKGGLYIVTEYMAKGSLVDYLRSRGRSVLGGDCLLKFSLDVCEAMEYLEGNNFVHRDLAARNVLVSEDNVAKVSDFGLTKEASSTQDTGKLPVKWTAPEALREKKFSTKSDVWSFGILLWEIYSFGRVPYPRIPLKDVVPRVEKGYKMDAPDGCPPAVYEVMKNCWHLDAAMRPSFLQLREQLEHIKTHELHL
In test [5] the target is Mitogen-activated protein kinase 3 (Homo sapiens) (UniProt P27361). Description: Inhibition of ERK1 (unknown origin) at 10 uM relative to control. Summed up: as §1
Chain of Mitogen-activated protein kinase 3 (Homo sapiens) (P27361 whole entry): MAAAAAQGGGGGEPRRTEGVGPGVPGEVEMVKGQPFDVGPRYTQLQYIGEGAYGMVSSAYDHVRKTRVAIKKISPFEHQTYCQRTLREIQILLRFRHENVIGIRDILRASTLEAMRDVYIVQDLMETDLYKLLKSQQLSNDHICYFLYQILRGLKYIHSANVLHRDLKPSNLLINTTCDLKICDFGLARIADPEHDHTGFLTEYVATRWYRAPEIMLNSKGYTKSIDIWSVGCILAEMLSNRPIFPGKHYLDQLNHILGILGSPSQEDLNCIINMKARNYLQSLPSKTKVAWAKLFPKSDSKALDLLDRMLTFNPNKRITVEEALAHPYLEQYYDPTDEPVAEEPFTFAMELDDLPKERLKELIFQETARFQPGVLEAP
For test [6], the target named is Insulin receptor-related protein (Homo sapiens) (UniProt P14616). Description: Inhibition of IRR (unknown origin) at 10 uM relative to control. Summed up: as §1
The target of test [7] is Mitogen-activated protein kinase 9 (Homo sapiens) (UniProt P45984). Description: Inhibition of JNK2 (unknown origin) at 10 uM relative to control. Summed up: as §1
Chain of Mitogen-activated protein kinase 9 (Homo sapiens) (P45984 whole entry, looked up): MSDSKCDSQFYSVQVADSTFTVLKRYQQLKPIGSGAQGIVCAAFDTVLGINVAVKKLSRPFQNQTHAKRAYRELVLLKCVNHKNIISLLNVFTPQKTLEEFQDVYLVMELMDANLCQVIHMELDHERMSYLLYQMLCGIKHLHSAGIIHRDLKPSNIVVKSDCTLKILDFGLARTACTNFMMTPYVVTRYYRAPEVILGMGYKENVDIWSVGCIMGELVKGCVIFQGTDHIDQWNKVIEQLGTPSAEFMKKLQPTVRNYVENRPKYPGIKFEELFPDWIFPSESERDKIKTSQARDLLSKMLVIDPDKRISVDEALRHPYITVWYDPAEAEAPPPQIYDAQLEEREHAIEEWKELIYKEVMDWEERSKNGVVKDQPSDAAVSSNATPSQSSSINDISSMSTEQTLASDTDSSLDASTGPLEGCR
Test [8] has as its target Tyrosine-protein kinase Lck (Homo sapiens) (UniProt P06239). Description: Inhibition of Lck (unknown origin) at 10 uM relative to control. Summed up: as §1
Test [9] has as its target T3, Serine/threonine-protein kinase 3 (Homo sapiens) (UniProt Q13188).
T3 sequence (whole entry): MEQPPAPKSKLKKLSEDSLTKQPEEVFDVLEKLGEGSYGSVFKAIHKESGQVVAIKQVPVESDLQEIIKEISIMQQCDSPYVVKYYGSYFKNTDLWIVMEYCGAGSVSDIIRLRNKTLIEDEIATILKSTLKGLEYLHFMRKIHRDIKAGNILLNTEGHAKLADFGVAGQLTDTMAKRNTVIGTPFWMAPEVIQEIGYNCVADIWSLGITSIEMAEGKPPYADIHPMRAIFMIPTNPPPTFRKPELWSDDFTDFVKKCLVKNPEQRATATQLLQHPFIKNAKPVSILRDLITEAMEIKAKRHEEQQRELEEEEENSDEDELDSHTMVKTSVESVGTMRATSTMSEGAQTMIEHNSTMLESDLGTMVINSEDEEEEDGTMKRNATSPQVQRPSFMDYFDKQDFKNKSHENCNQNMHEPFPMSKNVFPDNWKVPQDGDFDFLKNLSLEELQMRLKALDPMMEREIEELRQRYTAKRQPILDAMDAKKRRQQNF
Description: Inhibition of MST2 (unknown origin) at 10 uM relative to control. Summed up:
(§2)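 Single-concentration screen of each compound against a 59-protein-kinase panel, run at 10 µM or 1 µM. Activity relative to control is shown as a heat map across the panel.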

The target in test [10] is Mitogen-activated protein kinase 14 (Homo sapiens) (UniProt Q16539). Description: Inhibition of p38a MAPK (unknown origin) at 10 uM relative to control. Summed up: (§3)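 Single-concentration screen across a panel of 59 protein kinases, with each compound tested at one fixed concentration. The read-out is residual kinase activity relative to control. Panel results are also condensed into a rescaled geometric mean (RGM) selectivity score.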
Chain of Mitogen-activated protein kinase 14 (Homo sapiens) (Q16539 whole entry): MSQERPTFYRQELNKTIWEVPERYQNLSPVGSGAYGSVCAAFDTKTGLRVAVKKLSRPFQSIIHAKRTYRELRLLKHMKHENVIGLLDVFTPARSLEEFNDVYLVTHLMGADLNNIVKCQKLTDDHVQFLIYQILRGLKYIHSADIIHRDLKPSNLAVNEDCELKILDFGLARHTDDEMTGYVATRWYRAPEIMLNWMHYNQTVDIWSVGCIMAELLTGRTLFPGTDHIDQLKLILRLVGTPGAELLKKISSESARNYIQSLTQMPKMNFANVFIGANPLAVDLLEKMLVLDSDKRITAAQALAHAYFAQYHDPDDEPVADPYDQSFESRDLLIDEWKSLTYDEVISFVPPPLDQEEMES

In test [11] the target is Rho-associated protein kinase 2 (Homo sapiens) (UniProt O75116). Description: Inhibition of ROCK2 (unknown origin) at 10 uM relative to control. Summed up: as §2
For test [12], the target named is Proto-oncogene tyrosine-protein kinase Src (Homo sapiens) (UniProt P12931). Description: Inhibition of Src (unknown origin) at 10 uM relative to control. Summed up: as §3
Chain of Proto-oncogene tyrosine-protein kinase Src (Homo sapiens) (P12931 2-536 limits assumed): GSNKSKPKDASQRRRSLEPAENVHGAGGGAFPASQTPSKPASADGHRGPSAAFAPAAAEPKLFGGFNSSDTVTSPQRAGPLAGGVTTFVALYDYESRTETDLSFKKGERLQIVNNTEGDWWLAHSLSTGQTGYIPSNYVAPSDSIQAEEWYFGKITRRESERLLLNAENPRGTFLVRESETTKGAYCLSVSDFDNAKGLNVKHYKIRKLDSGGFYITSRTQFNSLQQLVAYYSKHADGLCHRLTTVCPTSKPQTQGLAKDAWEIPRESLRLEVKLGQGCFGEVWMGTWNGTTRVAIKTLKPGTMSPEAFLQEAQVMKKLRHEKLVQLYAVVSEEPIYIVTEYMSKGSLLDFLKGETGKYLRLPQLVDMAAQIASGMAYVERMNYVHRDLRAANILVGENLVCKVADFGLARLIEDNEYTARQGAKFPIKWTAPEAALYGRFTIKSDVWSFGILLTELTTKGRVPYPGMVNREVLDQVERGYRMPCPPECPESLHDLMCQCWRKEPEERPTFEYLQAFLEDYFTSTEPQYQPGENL
The target in test [13] is Tyrosine-protein kinase SYK (Homo sapiens) (UniProt P43405). Description: Inhibition of SYK (unknown origin) at 10 uM relative to control. Summed up:
as §3

Test [14] concerns the target Tyrosine-protein kinase Yes (Homo sapiens) (UniProt P07947). Description: Inhibition of YES1 (unknown origin) at 10 uM relative to control. Summed up:
as §3

Test [15] addresses 3-phosphoinositide-dependent protein kinase 1 (Homo sapiens) (UniProt O15530). Description: Inhibition of PDK1 (unknown origin) at 10 uM relative to control.

Structures are written as SMILES.

Chain of Tyrosine-protein kinase Yes (Homo sapiens) (P07947 2-543 limits assumed): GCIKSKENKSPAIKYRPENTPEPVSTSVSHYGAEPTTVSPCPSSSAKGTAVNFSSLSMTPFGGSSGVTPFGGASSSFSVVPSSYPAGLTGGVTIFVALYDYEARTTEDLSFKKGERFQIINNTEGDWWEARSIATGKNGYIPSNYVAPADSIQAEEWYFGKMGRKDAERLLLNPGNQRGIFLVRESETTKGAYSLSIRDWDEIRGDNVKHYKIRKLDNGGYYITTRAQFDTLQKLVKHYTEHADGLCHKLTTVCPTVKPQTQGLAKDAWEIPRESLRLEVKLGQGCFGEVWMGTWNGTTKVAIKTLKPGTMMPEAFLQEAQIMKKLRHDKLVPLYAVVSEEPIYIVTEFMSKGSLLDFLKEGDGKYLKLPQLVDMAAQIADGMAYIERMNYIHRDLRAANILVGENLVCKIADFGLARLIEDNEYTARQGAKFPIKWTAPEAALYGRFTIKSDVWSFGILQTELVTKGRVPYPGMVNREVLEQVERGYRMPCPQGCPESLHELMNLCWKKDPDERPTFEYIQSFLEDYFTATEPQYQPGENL
Chain of Tyrosine-protein kinase Lck (Homo sapiens) (P06239 2-509 limits assumed): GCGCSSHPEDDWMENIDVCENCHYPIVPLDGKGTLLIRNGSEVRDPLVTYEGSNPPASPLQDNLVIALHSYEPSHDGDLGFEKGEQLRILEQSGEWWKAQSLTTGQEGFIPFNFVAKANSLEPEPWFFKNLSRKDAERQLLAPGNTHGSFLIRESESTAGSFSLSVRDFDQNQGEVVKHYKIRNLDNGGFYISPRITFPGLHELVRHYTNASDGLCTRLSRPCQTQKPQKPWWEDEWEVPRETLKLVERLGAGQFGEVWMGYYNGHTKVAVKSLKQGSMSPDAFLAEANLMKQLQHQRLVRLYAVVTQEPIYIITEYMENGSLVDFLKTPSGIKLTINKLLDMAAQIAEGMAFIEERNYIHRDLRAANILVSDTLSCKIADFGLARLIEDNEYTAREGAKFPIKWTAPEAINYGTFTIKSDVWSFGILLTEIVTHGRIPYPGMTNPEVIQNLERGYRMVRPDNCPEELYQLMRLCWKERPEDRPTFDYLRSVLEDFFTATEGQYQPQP
Chain of 3-phosphoinositide-dependent protein kinase 1 (Homo sapiens) (O15530 whole entry, looked up): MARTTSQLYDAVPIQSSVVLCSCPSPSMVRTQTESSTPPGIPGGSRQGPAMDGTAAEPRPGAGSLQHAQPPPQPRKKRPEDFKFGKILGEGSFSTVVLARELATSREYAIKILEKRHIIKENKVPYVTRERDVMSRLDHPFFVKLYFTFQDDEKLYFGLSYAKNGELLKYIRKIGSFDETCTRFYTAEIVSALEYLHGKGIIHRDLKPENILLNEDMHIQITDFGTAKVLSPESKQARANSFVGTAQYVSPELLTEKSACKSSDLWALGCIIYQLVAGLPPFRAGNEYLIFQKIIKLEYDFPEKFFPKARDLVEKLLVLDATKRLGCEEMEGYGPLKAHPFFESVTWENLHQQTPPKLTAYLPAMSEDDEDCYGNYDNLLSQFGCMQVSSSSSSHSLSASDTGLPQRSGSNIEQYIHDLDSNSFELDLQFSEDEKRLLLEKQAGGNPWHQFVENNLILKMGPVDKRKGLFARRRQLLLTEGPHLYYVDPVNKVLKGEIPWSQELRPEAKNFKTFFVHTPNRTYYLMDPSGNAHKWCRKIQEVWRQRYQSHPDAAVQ

Take `Cc1n[nH]c2ccnc(OC3CCCCC3)c12`: the inhibition in test [1] is 67%; in test [2], 41%; in test [3], 27%; in [4] it was 20%; in test [5], 48%; in [6], 66%. In addition, the inhibition in test [7] came out at 66%; in [8], 47%; in test [9] it was 79%; in test [10] it was 0%; in test [11], 92%; in test [12], 47%. Besides, the inhibition in [13] was 16%; in test [14], 44%; in test [15], 34%.

Turning to `Cc1n[nH]c2ccnc(NC3CCCCC3)c12`, the inhibition in test [1] worked out at 46%; in [2] it was 13%; in test [3] it was 0%; in test [4], 0%; in test [5], 40%; in test [6] it was 70%. The inhibition in test [7] was determined as 41%; in [8], 13%; in test [9] it was 80%; in [10], 9%; in test [11], 79%; in test [12], 0%. The values for the inhibition in test [13], in test [14] and in test [15] were 17%, 30% and 13%, respectively.

Consider `Cc1n[nH]c2ccnc(Nc3ccccc3F)c12`, for which the inhibition in test [1] is 68%; in test [2] it was 23%; in test [3], 43%; in [4] it was 8%; in test [5] it was 69%; in test [6] it was 77%. Moreover, the inhibition turned out to be 54% in test [7]; 22% in test [8]; 66% in test [9]; 10% in [10]; 62% in test [11]; 23% in test [12]. Further, the inhibition in test [13] turned out to be 0%; in test [14] it was 26%; in [15] it was 25%.

As to `Cc1n[nH]c2ccnc(Nc3ccc4ncsc4c3)c12`, the inhibition in test [1] is 35%; in [3], 13%; in [4], 0%; in test [7], 49%; in test [8], 8%; in test [9] it was 72%. In addition, the inhibition in test [10] and in test [13] was 0% in each case.
